Data taken from ChEMBL document CHEMBL1122250, “Synthesis and bacterial metabolism of cis- and trans-2-alkyl analogues of sodium cyclamate” (1983).

Key:
Rattus norvegicus [1] = species: Rattus norvegicus; test: Evaluated for the amine formed (during conversion of N-cycloalkylsulfamates to cycloalkylamines) in 10 mL incubation in Control rats; assay type: functional
Method in brief: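 Fresh feces (~5 g) from control rats were suspended in prereduced anaerobic minimal medium (pH 7 ± 0.2), spun at low then high speed, and the pellet resuspended. 1.0 mL suspension plus 9 mL medium and 100 mg sulfamate ran 22–24 h at 44–45 °C with CO2 bubbling. Amine was extracted at pH 10 into CH2Cl2, derivatized with phenyl isocyanate, and read by HPLC-UV 240 nm against an external standard. Reported as total µg per 10 mL.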

Rattus norvegicus [2] = species: Rattus norvegicus; test: Evaluated for the amine formed (during conversion of N-cycloalkylsulfamates to cycloalkylamines) in 10 mL incubation in cyclamate-fed rats; assay type: functional
Method in brief: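 Rats drank 1% sodium cyclamate for at least 6 weeks; only cyclamate converters were used. Fresh feces (~5 g) were suspended in prereduced anaerobic minimal medium (pH 7 ± 0.2), and the washed bacterial pellet was resuspended. 1.0 mL suspension plus 9 mL medium and 100 mg sulfamate ran 22–24 h at 44–45 °C with CO2 bubbling. Amine was converted to phenylurea with phenyl isocyanate and quantified by HPLC-UV 240 nm against an external standard. Reported as µg per 10 mL.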

SMILES	Amine formed (Rattus norvegicus [1]) [µg]	Amine formed (Rattus norvegicus [2]) [µg]
CC1CCCCC1NS(=O)(=O)[O-].[Na+] (cis isomer)	402	457
CC1CCCCC1NS(=O)(=O)[O-].[Na+] (stereo in doubt)	0	42
CCC1CCCCC1NS(=O)(=O)[O-].[Na+] (stereo in doubt)	–	35
CC(C)C1CCCCC1NS(=O)(=O)[O-].[Na+] (stereo in doubt)	27.9	37.5
CCC1CCCCC1NS(=O)(=O)[O-].[Na+] (trans isomer)	0	57
CC(C)C1CCCCC1NS(=O)(=O)[O-].[Na+] (trans isomer)	0	0
O=S(=O)([O-])NC1CCCCC1.[Na+] [SODIUM CYCLAMATE]	0	39
